# Measurements of several laboratories.
# Organism: Klebsiella pneumoniae
SMILES,test,test system,conditions,endpoint,value
CCCCS(=O)(=O)Oc1cccc2cccnc12,"microbial growth, broth dilution",ATCC700603,,IC50,171 µg/mL
COc1cc(Cc2cnc(N)nc2N)cc(OC)c1OC,"microbial growth, broth dilution",ATCC700603,,MIC,20 µM
O=C(O)c1cn(C2CC2)c2cc(N3CCNCC3)c(F)cc2c1=O,"microbial growth, disc diffusion",,"100 µg/mL, 24 h",inhibition zone,17 mm
CCOC(=O)c1c(N)csc1-c1cn(-c2ccccc2)nc1-c1ccc(C)cc1,"microbial growth, well diffusion",,100000 µg/mL,inhibition zone,27 mm
O=C(N[C@H](CO)[C@H](O)c1ccc([N+](=O)[O-])cc1)C(Cl)Cl,"microbial growth, broth dilution",ATCC700603,,MIC,80 µM
O=C(O)c1cn(C2CC2)c2cc(N3CCNCC3)c(F)cc2c1=O,"microbial killing, broth dilution",,,MBC,0.5 µg/mL
NC[C@H]1O[C@H](O[C@H]2[C@H](O)[C@@H](O[C@H]3O[C@H](CO)[C@@H](O)[C@H](N)[C@H]3O)[C@H](N)C[C@@H]2N)[C@H](N)C[C@@H]1O,"microbial growth, broth dilution",ATCC700603,,MIC,1.3 µM
N#CC(=Cc1ccc([N+](=O)[O-])cc1)C1=NC(=O)C(=Cc2cn(-c3ccccc3)nc2-c2ccccc2)S1,"microbial growth, well diffusion",,100000 µg/mL,inhibition zone,22 mm
Cc1ccc(C(C)C)cc1OCc1cn(-c2ccc(C(=O)O)cc2)nn1,"microbial growth, broth dilution",ATCC700603,,IC50,261 µg/mL
CCn1cc(C(=O)O)c(=O)c2cc(F)c(N3CCNCC3)cc21,"microbial killing, broth dilution",ATCC43816,,MBC,2 µM
Cc1c(CN(C)C(=O)/C=C/c2cnc3c(c2)CC(CCN)C(=O)N3)oc2ccccc12.Cl (centres unmarked),"microbial growth, broth dilution",BAA2470,,MIC,4 µg/mL
Cc1ccc(C(C)C)cc1OS(=O)(=O)c1cccs1,"microbial growth, broth dilution",ATCC700603,,IC50,163 µg/mL
CCOC(=O)C=c1[nH]c(=O)c(=Cc2cn(-c3ccccc3)nc2-c2ccccc2)s1,"microbial growth, well diffusion",,100000 µg/mL,inhibition zone,14 mm
Cc1ccc(S(=O)(=O)Oc2cc(C(C)C)ccc2C)cc1,"microbial growth, broth dilution",ATCC700603,,IC50,279 µg/mL
C[C@H]1[C@H](NC(=O)/C(=N\OC(C)(C)C(=O)O)c2csc(N)n2)C(=O)N1S(=O)(=O)O,"microbial growth, broth dilution",ATCC700603,,MIC,0.63 µM
N#CC(=Cc1ccccc1O)C1=NC(=O)C(=Cc2cn(-c3ccccc3)nc2-c2ccccc2)S1,"microbial killing, broth dilution",,,MBC,0.5 µg/mL
Cc1ccc(C(C)C)cc1OCc1cn(-c2ccc(Cl)cc2)nn1,"microbial growth, broth dilution",ATCC700603,,IC50,206 µg/mL
